According to ChEMBL document CHEMBL4017460, “A Tobramycin Vector Enhances Synergy and Efficacy of Efflux Pump Inhibitors against Multidrug-Resistant Gram-Negative Bacteria” (J Med Chem, 2017):
≈ marks a conversion by molar mass, not a printed value. Calls of active or inactive are those of the source. The rule behind the calls is not given here.

Key:
[1] = test system: Pseudomonas aeruginosa PAO1; assay: Inhibition of RND efflux pump in Pseudomonas aeruginosa PAO1 assessed as potentiation of chloramphenicol-induced antibacterial activity […] by microbroth dilution assay
Pseudomonas aeruginosa [2] = assay: Reduction in flagellum-dependant motility in Pseudomonas aeruginosa PAO1 after 20 hrs by swimming motility test; type: functional
Method in brief: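 PAO1 flagellum-dependent swimming motility on swimming plates containing sub-MIC compound, compared with plates without compound.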

Pseudomonas aeruginosa [3] = assay: Inhibition of RND efflux pump in Pseudomonas aeruginosa isolate P259-96918 assessed as potentiation of minocycline-induced antibacterial activity by measuring fold reduction in minocycline MIC at 8 ug/ml after 18 to 24 hrs by microbroth dilution assay
Method in brief: (§1)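 Checkerboard broth microdilution: antibiotic 2-fold diluted along one axis, adjuvant 2-fold diluted along the other. Overnight culture standardized to 0.5 McFarland in saline, diluted 1:50 in MHB, added to wells, 37 °C for 18 h. MIC is the lowest concentration with no growth. FIC = MIC in combination / MIC alone; FICI = sum of the two FICs; FICI ≤0.5 is synergy.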

[4] = test system: Pseudomonas aeruginosa PAO1; assay: Inhibition of RND efflux pump in Pseudomonas aeruginosa PAO1 assessed as potentiation of trimethoprim-induced antibacterial activity […] by microbroth dilution assay
Pseudomonas aeruginosa [5] = assay: Antibacterial activity against Pseudomonas aeruginosa isolate P262-101856 after 18 to 24 hrs by microbroth dilution assay; type: functional; method in brief: as §1
Pseudomonas aeruginosa [6] = assay: Inhibition of RND efflux pump in Pseudomonas aeruginosa isolate P260-97103 assessed as potentiation of minocycline-induced antibacterial activity by measuring fold reduction in minocycline MIC at 0.25 times antibacterial MIC after 18 to 24 hrs by microbroth dilution assay; method in brief: as §1
Pseudomonas aeruginosa [7] = assay: Inhibition of RND efflux pump in Pseudomonas aeruginosa isolate 101885 assessed as potentiation of minocycline-induced antibacterial activity by measuring minocycline MIC at 8 ug/ml after 18 to 24 hrs by microbroth dilution assay (reference value: 16 to 32 ug/ml)
Method in brief: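 Absolute minocycline MIC taken from checkerboard broth dilution with a fixed 8 μg/mL adjuvant. Inoculum was a 0.5 McFarland saline suspension diluted 1:50 in MHB, incubated 37 °C for 18 h. MIC is the lowest concentration with no growth.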

[8] = test system: Pseudomonas aeruginosa PAO1; assay: Inhibition of RND efflux pump in Pseudomonas aeruginosa PAO1 assessed as potentiation of tigecycline-induced antibacterial activity by measuring fold reduction in tigecycline MIC at 8 ug/ml after 18 to 24 hrs by microbroth dilution assay relative to tigecycline alone; method in brief: as §1
Pseudomonas aeruginosa [9] = assay: Potentiation of minocycline-induced antibacterial activity against mexAB-oprM deficient Pseudomonas aeruginosa PAO200 after 18 to 24 hrs by microbroth dilution assay; type: functional
[10] = test system: Pseudomonas aeruginosa PAO1; assay: Inhibition of RND efflux pump in Pseudomonas aeruginosa PAO1 assessed as potentiation of novobiocin-induced antibacterial activity […] by microbroth dilution assay
[11] = test system: Pseudomonas aeruginosa PAO1; assay: Inhibition of RND efflux pump in Pseudomonas aeruginosa PAO1 assessed as potentiation of minocycline-induced antibacterial activity at 8 ug/ml after 18 to 24 hrs by checker board assay
Method in brief: as §1, with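 “in MHB:” for “broth microdilution:”, “test agent” for “adjuvant”, “wells, incubated” for “wells,”, “FIC index” for “FICI”, “both FICs.” for “the two FICs; FICI ≤0.5 is synergy.”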

Pseudomonas aeruginosa [12] = assay: Reduction in flagellum-dependant motility in Pseudomonas aeruginosa PAO1 at sub MIC after 20 hrs in presence of minocycline by swimming motility test; type: functional
Pseudomonas aeruginosa [13] = assay: Potentiation of rifampicin-induced antibacterial activity against Pseudomonas aeruginosa PAO1 […] by microbroth dilution assay; type: functional
[14] = test system: Pseudomonas aeruginosa PAO1; assay: Inhibition of RND efflux pump in Pseudomonas aeruginosa PAO1 assessed as potentiation of gentamicin-induced antibacterial activity after 18 to 24 hrs by checker board assay
Method in brief: as §1, with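 “in MHB:” for “broth microdilution:”, “test agent” for “adjuvant”, “wells, incubated” for “wells,”, “FIC index” for “FICI”, “both FICs.” for “the two FICs; FICI ≤0.5 is synergy.”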

Klebsiella pneumoniae = assay: Inhibition of RND efflux pump in Klebsiella pneumoniae isolate 116381 assessed as potentiation of minocycline-induced antibacterial activity at 8 ug/ml after 18 to 24 hrs by microbroth dilution assay
Method in brief: as §1, with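 “in MHB:” for “broth microdilution:”, “test agent” for “adjuvant”, “wells, incubated” for “wells,”, “FIC index” for “FICI”, “both FICs.” for “the two FICs; FICI ≤0.5 is synergy.”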

Enterobacter cloacae [15] = assay: Inhibition of RND efflux pump in Enterobacter cloacae isolate 117029 assessed as potentiation of minocycline-induced antibacterial activity at 8 ug/ml after 18 to 24 hrs by microbroth dilution assay
Method in brief: as §1, with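 “in MHB:” for “broth microdilution:”, “test agent” for “adjuvant”, “wells, incubated” for “wells,”, “FIC index” for “FICI”, “both FICs.” for “the two FICs; FICI ≤0.5 is synergy.”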

[16] = test system: Pseudomonas aeruginosa PAO1; assay: Inhibition of RND efflux pump in Pseudomonas aeruginosa PAO1 assessed as potentiation of vancomycin-induced antibacterial activity […] by microbroth dilution assay
Enterobacter cloacae [17] = assay: Antibacterial activity against Enterobacter cloacae isolate 117029 after 18 to 24 hrs by microbroth dilution assay; type: functional
Method in brief: as §1, with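 “in MHB:” for “broth microdilution:”, “test agent” for “adjuvant”, “wells, incubated” for “wells,”, “FIC index” for “FICI”, “both FICs.” for “the two FICs; FICI ≤0.5 is synergy.”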

Pseudomonas aeruginosa [18] = assay: Inhibition of RND efflux pump in colistin-resistant Pseudomonas aeruginosa isolate 101243 assessed as potentiation of minocycline-induced antibacterial activity by measuring fold reduction in minocycline MIC at 8 ug/ml after 18 to 24 hrs by microbroth dilution assay; method in brief: as §1
Pseudomonas aeruginosa [19] = assay: Inhibition of RND efflux pump in Pseudomonas aeruginosa isolate P260-97103 assessed as potentiation of minocycline-induced antibacterial activity at 0.25 times antibacterial MIC after 18 to 24 hrs by checker board assay
Method in brief: as §1, with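 “in MHB:” for “broth microdilution:”, “test agent” for “adjuvant”, “wells, incubated” for “wells,”, “FIC index” for “FICI”, “both FICs.” for “the two FICs; FICI ≤0.5 is synergy.”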

Pseudomonas aeruginosa [20] = assay: Antibacterial activity against Pseudomonas aeruginosa isolate P259-96918 after 18 to 24 hrs by microbroth dilution assay; type: functional
Method in brief: as §1, with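 “in MHB:” for “broth microdilution:”, “test agent” for “adjuvant”, “wells, incubated” for “wells,”, “FIC index” for “FICI”, “both FICs.” for “the two FICs; FICI ≤0.5 is synergy.”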

Pseudomonas aeruginosa [21] = assay: Antibacterial activity against Pseudomonas aeruginosa isolate P260-97103 after 18 to 24 hrs by microbroth dilution assay; type: functional
Method in brief: as §1, with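 “in MHB:” for “broth microdilution:”, “test agent” for “adjuvant”, “wells, incubated” for “wells,”, “FIC index” for “FICI”, “both FICs.” for “the two FICs; FICI ≤0.5 is synergy.”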

Pseudomonas aeruginosa [22] = assay: Induction of cytoplasmic membrane depolarization in Pseudomonas aeruginosa PAO1 by DiSC3(5) dye based fluorescence assay; type: functional
Method in brief: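 Cytoplasmic membrane depolarization in P. aeruginosa PAO1, monitored by DiSC3(5) fluorescence across a range of compound concentrations. Colistin served as positive control.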

Pseudomonas aeruginosa [23] = assay: Inhibition of RND efflux pump in Pseudomonas aeruginosa isolate 101885 assessed as potentiation of minocycline-induced antibacterial activity at 8 ug/ml after 18 to 24 hrs by checker board assay
Method in brief: as §1, with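 “in MHB:” for “broth microdilution:”, “test agent” for “adjuvant”, “wells, incubated” for “wells,”, “FIC index” for “FICI”, “both FICs.” for “the two FICs; FICI ≤0.5 is synergy.”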

[24] = test system: Pseudomonas aeruginosa PAO1; assay: Inhibition of RND efflux pump in Pseudomonas aeruginosa PAO1 assessed as potentiation of erythromycin-induced antibacterial activity […] by microbroth dilution assay
Pseudomonas aeruginosa [25] = assay: Inhibition of RND efflux pump in Pseudomonas aeruginosa isolate 100036 assessed as potentiation of minocycline-induced antibacterial activity at 8 ug/ml after 18 to 24 hrs by checker board assay
Method in brief: as §1, with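 “in MHB:” for “broth microdilution:”, “test agent” for “adjuvant”, “wells, incubated” for “wells,”, “FIC index” for “FICI”, “both FICs.” for “the two FICs; FICI ≤0.5 is synergy.”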

Pseudomonas aeruginosa [26] = assay: Antibacterial activity against Pseudomonas aeruginosa PAO1 after 18 to 24 hrs by microbroth dilution assay; type: functional
Method in brief: as §1, with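 “in MHB:” for “broth microdilution:”, “test agent” for “adjuvant”, “wells, incubated” for “wells,”, “FIC index” for “FICI”, “both FICs.” for “the two FICs; FICI ≤0.5 is synergy.”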

Pseudomonas aeruginosa [27] = assay: Inhibition of RND efflux pump in colistin-resistant Pseudomonas aeruginosa isolate 101243 assessed as potentiation of minocycline-induced antibacterial activity by measuring minocycline MIC at 8 ug/ml after 18 to 24 hrs by microbroth dilution assay (reference value: 32 ug/ml); method in brief: as §1
Pseudomonas aeruginosa [28] = assay: Inhibition of RND efflux pump in Pseudomonas aeruginosa isolate P262-104354 assessed as potentiation of minocycline-induced antibacterial activity by measuring fold reduction in minocycline MIC at 8 ug/ml after 18 to 24 hrs by microbroth dilution assay; method in brief: as §1
Pseudomonas aeruginosa [29] = assay: Inhibition of RND efflux pump in Pseudomonas aeruginosa isolate 101885 assessed as potentiation of minocycline-induced antibacterial activity by measuring fold reduction in minocycline MIC at 8 ug/ml after 18 to 24 hrs by microbroth dilution assay; method in brief: as §1

For `NC[C@H]1C[C@H](C(=O)N[C@H](CCc2ccccc2)C(=O)Nc2ccc3ccccc3c2)N(CCCCCCCCCCCCO[C@@H]2[C@@H](O[C@H]3O[C@H](CO)[C@@H](O)[C@H](N)[C@H]3O)[C@H](N)C[C@H](N)[C@H]2O[C@H]2O[C@H](CN)[C@@H](O)C[C@H]2N)C1`, the fractional inhibitory concentration index (FICI) [1] was < 0.1, the Activity (Pseudomonas aeruginosa [2]) was “Dose-dependent effect” and the fold change (FC) (Pseudomonas aeruginosa [3]) was 8 to 256. The fractional inhibitory concentration index (FICI) [4] was < 0.1, the MIC (Pseudomonas aeruginosa [5]) was 32 µg/mL (≈ 30.1 µM) and the fold change (FC) (Pseudomonas aeruginosa [6]) was 8 to 256. For the same molecule, the MIC (Pseudomonas aeruginosa [7]) was < 0.125 µg/mL, the fold change (FC) [8] was 8 to 64 and the Activity (Pseudomonas aeruginosa [9]) was “inactive”. For the same molecule, the fractional inhibitory concentration index (FICI) [10] was < 0.1, the fractional inhibitory concentration index (FICI) [11] was 0.09 and the Activity (Pseudomonas aeruginosa [12]) was “Active”. For the same molecule, the “fractional inhibitory concentration index (FICI)” value (Pseudomonas aeruginosa [13]) was <0.05, the fractional inhibitory concentration index (FICI) [14] was > 1.5 and the fractional inhibitory concentration index (FICI) (Klebsiella pneumoniae) was 0.03 to 0.16. The fractional inhibitory concentration index (FICI) (Enterobacter cloacae [15]) was 0.13, the fractional inhibitory concentration index (FICI) [16] was < 0.15 and the MIC (Enterobacter cloacae [17]) was 32 µg/mL (≈ 30.1 µM). The fold change (FC) (Pseudomonas aeruginosa [18]) was 8 to 256, the fractional inhibitory concentration index (FICI) (Pseudomonas aeruginosa [19]) was 0.31 and the MIC (Pseudomonas aeruginosa [20]) was 64 µg/mL (≈ 60.1 µM). The MIC (Pseudomonas aeruginosa [21]) was 4 µg/mL (≈ 3.76 µM), the Activity (Pseudomonas aeruginosa [22]) was “Dose-dependent effect” and the fractional inhibitory concentration index (FICI) (Pseudomonas aeruginosa [23]) was 0.13. For the same molecule, the fractional inhibitory concentration index (FICI) [24] was < 0.2, the fractional inhibitory concentration index (FICI) (Pseudomonas aeruginosa [25]) was 0.06 and the MIC (Pseudomonas aeruginosa [26]) was 32 µg/mL (≈ 30.1 µM). For the same molecule, the MIC (Pseudomonas aeruginosa [27]) was 0.5 µg/mL, the fold change (FC) (Pseudomonas aeruginosa [28]) was 8 to 256 and the fold change (FC) (Pseudomonas aeruginosa [29]) was 8 to 256.
